This is an account of results in ChEMBL document CHEMBL3044618, “Repellent constituents of essential oil of Cymbopogon distans aerial parts against two stored-product insects” (2011).

What all share (type): functional
Assay [1] has as its system Liposcelis bostrychophila. Description: Insecticidal activity against adult Liposcelis bostrychophila (booklice) assessed as repellent activity at 3.2 nL/cm2 after 2 hr. The method in brief:
(§1)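 Adult booklice, about 2 weeks old, from dark cultures at 28–30 °C and 70–80% RH on milk powder/active yeast/flour (1:1:1). Half of a 6 cm filter paper received 150 μL of sample in acetone; the other half received acetone; both were air-dried. Papers were placed in Fluon-coated 6 cm Petri dishes. Insects on each half were counted at 2 and 4 h. PR = (Nc−Nt)/(Nc+Nt)×100. Five replicates, repeated three times.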

The subject of assay [2] is Tribolium castaneum. Description: Insecticidal activity against adult Tribolium castaneum (red flour beetle) assessed as repellent activity at 0.0016 nL/cm2 after 4 hr. The method in brief:
(§2)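 Adult T. castaneum, about 2 weeks old, reared on wheat flour plus yeast (10:1, w/w) in the dark at 28–30 °C and 70–80% RH. In Fluon-coated 9 cm dishes, half of a 9 cm filter paper received 500 μL of acetone solution and the other half received acetone, then both were air-dried. Insects on each half were counted at 2 and 4 h. Percent repellency was computed from the counts. Five replicates, three runs.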

For assay [3], the system named is Liposcelis bostrychophila. Briefly: Insecticidal activity against adult Liposcelis bostrychophila (booklice) assessed as repellent activity at 6.4 nL/cm2 after 4 hr. Put shortly: as §1
Assay [4] relates to Liposcelis bostrychophila. Briefly: Insecticidal activity against adult Liposcelis bostrychophila (booklice) assessed as repellent activity at 3.2 nL/cm2 after 4 hr. The method in brief: as §1
The subject of assay [5] is Tribolium castaneum. Briefly: Insecticidal activity against adult Tribolium castaneum (red flour beetle) assessed as repellent activity at 0.016 nL/cm2 after 4 hr. The method in brief:
as §2

For assay [6], the system named is Tribolium castaneum. Briefly: Insecticidal activity against adult Tribolium castaneum (red flour beetle) assessed as repellent activity at 0.0016 nL/cm2 after 2 hr. Put shortly:
as §2

The test system of assay [7] is Tribolium castaneum. Briefly: Insecticidal activity against adult Tribolium castaneum (red flour beetle) assessed as repellent activity at 0.16 nL/cm2 after 2 hr. The method in brief:
as §2

Assay [8] has as its system Liposcelis bostrychophila. Briefly: Insecticidal activity against adult Liposcelis bostrychophila (booklice) assessed as repellent activity at 1.6 nL/cm2 after 4 hr. The method in brief: as §1
The test system of assay [9] is Tribolium castaneum. Briefly: Insecticidal activity against adult Tribolium castaneum (red flour beetle) assessed as repellent activity at 1.6 nL/cm2 after 2 hr. Put shortly:
as §2

Assay [10] deals with Liposcelis bostrychophila. Briefly: Insecticidal activity against adult Liposcelis bostrychophila (booklice) assessed as repellent activity at 6.4 nL/cm2 after 2 hr. The method in brief: as §1
In assay [11] the test system is Liposcelis bostrychophila. Briefly: Insecticidal activity against adult Liposcelis bostrychophila (booklice) assessed as repellent activity at 26 nL/cm2 after 4 hr. Put shortly: as §1
In assay [12] the test system is Liposcelis bostrychophila. Description: Insecticidal activity against adult Liposcelis bostrychophila (booklice) assessed as repellent activity at 26 nL/cm2 after 2 hr. The method in brief: as §1
In assay [13] the test system is Tribolium castaneum. Briefly: Insecticidal activity against adult Tribolium castaneum (red flour beetle) assessed as repellent activity at 0.16 nL/cm2 after 4 hr. Put shortly:
as §2

In assay [14] the test system is Tribolium castaneum. Description: Insecticidal activity against adult Tribolium castaneum (red flour beetle) assessed as repellent activity at 16 nL/cm2 after 4 hr. The method in brief: as §2
Assay [15] concerns Tribolium castaneum. Description: Insecticidal activity against adult Tribolium castaneum (red flour beetle) assessed as repellent activity at 0.016 nL/cm2 after 2 hr. The method in brief:
as §2

The subject of assay [16] is Tribolium castaneum. Description: Insecticidal activity against adult Tribolium castaneum (red flour beetle) assessed as repellent activity at 1.6 nL/cm2 after 4 hr. Put shortly:
as §2

The subject of assay [17] is Liposcelis bostrychophila. Briefly: Insecticidal activity against adult Liposcelis bostrychophila (booklice) assessed as repellent activity at 1.6 nL/cm2 after 2 hr. Put shortly:
as §1

For assay [18], the system named is Liposcelis bostrychophila. Briefly: Insecticidal activity against adult Liposcelis bostrychophila (booklice) assessed as repellent activity at 13 nL/cm2 after 2 hr. The method in brief: as §1
Assay [19] has as its system Tribolium castaneum. Briefly: Insecticidal activity against adult Tribolium castaneum (red flour beetle) assessed as repellent activity at 16 nL/cm2 after 2 hr. The method in brief:
as §2

The subject of assay [20] is Liposcelis bostrychophila. Briefly: Insecticidal activity against adult Liposcelis bostrychophila (booklice) assessed as repellent activity at 13 nL/cm2 after 4 hr. The method in brief:
as §1

SMILES strings stand for the structures.

In the case of `CC(C)=CCC[C@@H](C)CC=O` [CITRONELLAL], the Repellency in assay [1] is -4%; in assay [2] it was 0%; in [3], 6%; in [4], 12%; in [5], -16%; in [6], -20%. Further, the Repellency in assay [7] is on record as 10%; in assay [8], -10%; in assay [9], -12%; in [10], 20%; in assay [11], 34%; in assay [12] it was 36%. Besides, the Repellency is reported as 6% in assay [13]; -4% in [14]; 4% in assay [15]; -16% in assay [16]; -10% in assay [17]; -10% in assay [18]. In addition, the Repellency in assay [19] was 16%; in assay [20] it was 4%.

As for `CC(C)=CCC[C@@H](C)CCO` [(+)-CITRONELLOL], the Repellency in [1] amounted to 52%; in assay [2], 36%; in assay [3], 64%; in assay [4] it was 44%; in [5], 48%; in [6], 40%. Further, the Repellency in [7] is 64%; in [8] it was 32%; in assay [9], 82.5%; in assay [10], 66%; in assay [11], 82%; in assay [12], 96%. In addition, the Repellency is recorded as 66% in assay [13]; 96% in [14]; 44% in [15]; 75% in [16]; 28% in assay [17]; 66% in [18]. For the same molecule, the Repellency in assay [19] stood at 88%; in [20], 76%.

`C=C(C)[C@H]1CC=C(C)CC1` [D-LIMONENE]: the Repellency in assay [1] was -10%; in assay [2], 12%; in assay [3], -18%; in assay [4], -22%; in [5], -36%; in assay [6] it was 20%. The Repellency is given as 2% in assay [7]; -4% in [8]; -22% in assay [9]; -20% in [10]; 40% in assay [11]; 36% in assay [12]. Besides, the Repellency is given as 8% in assay [13]; -4% in assay [14]; -36% in assay [15]; -44% in assay [16]; -6% in [17]; -4% in assay [18]. Also, the Repellency in [19] was 20%; in [20], 30%.

In the case of `CCN(CC)C(=O)c1cccc(C)c1` [DIETHYLTOLUAMIDE], the Repellency in assay [1] is recorded as 82%; in [2] it was -46%; in assay [3], 92%; in assay [4], 64%; in assay [5], -4%; in [6], -34%. Besides, the Repellency in assay [7] was 0%; in [8], 42%; in assay [9], 6%; in [10], 84%; in assay [11], 94%; in [12] it was 96%. Moreover, the Repellency in [13] is reported as -16%; in assay [14] it was 90%; in [15], 0%; in [16] it was -12%; in assay [17] it was 46%; in assay [18], 100%. The Repellency in assay [19] turned out to be 92%; in [20] it was 94%.

As for `CC(C)=CCC/C(C)=C/CO` [GERANIOL], the Repellency in assay [1] is 84%; in [2] it was -14%; in assay [3] it was 96%; in assay [4] it was 74%; in assay [5] it was -10%; in assay [6], -10%. The Repellency is 14% in assay [7]; 44% in [8]; 58% in assay [9]; 90% in assay [10]; 92% in assay [11]; 86% in [12]. Further, the Repellency in assay [13] is 14%; in assay [14], 86%; in assay [15], -12%; in [16], 60%; in [17] it was 42%; in assay [18], 95%. Moreover, the figures for the Repellency in assay [19] and in assay [20] were 96% and 82.5%, respectively.
